Results published in publication PMC5826771 (Molecular pharmaceutics, 2017).
pIC50: −log10 of the molar value. Where a SMILES comes first, the peptide text is derived from it. [ ]: non-standard residue; d: D form. Sar = CNCC(=O)O

Assays:
[1] = molecular target: T1, hPepT1 (Homo sapiens, UniProt P46059); type: cell-based; settings: hPepT1-expressing oocytes; for induction of inward current (in words): pH 6.0, voltage clamp −50 mV
T1 sequence (P46059 1-708): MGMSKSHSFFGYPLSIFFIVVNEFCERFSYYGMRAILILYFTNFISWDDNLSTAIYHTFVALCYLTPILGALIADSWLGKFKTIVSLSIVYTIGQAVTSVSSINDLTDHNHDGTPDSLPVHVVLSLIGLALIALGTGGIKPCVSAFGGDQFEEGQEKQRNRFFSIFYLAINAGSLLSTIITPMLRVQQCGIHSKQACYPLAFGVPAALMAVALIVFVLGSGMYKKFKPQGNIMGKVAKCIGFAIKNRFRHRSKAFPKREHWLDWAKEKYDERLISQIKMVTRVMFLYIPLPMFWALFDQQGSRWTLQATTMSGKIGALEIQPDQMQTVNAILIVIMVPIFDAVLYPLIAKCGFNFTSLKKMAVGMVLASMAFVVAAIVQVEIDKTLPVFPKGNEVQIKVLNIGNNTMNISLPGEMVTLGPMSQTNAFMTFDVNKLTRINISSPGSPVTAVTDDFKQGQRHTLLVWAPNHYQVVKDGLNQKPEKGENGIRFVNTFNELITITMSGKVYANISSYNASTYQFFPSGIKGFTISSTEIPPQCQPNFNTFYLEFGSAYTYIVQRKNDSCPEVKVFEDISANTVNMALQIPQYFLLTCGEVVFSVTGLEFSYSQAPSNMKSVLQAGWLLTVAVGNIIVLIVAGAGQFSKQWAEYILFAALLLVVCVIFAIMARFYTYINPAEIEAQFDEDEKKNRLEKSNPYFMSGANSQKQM
Method in brief: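 Stage V–VI X. laevis oocytes were collagenase-treated, defolliculated, held at 18 °C in modified Barth's medium with gentamicin, and injected with 50 ng hPepT1 cRNA, with water-injected controls. TEVC clamped at −50 mV under pH 7.5 buffer, then NaCl buffer pH 6.0 ± test compound to steady state, then washout. Induced current = steady-state difference, expressed relative to 1 mM or 250 µM glycylsarcosine currents.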

[2] = molecular target: T1, hPepT1; type: cell-based
[3] = molecular target: T1, hPepT1; settings: cited from earlier work

SMILES	induction of inward current (in words) [1]	pIC50 [2]	identified as hPepT1 inhibitor [3]	induced inward current ([1]; 1 mM, buffer pH 6.0, clamped at −50 mV)
Nc1ccc(CC(=O)O)cc1 [4-amino PA, 4-amino phenyl acetic acid]	induced significant inward currents	–	–	–
COC(=O)[C@H](Cc1ccccc1)NC(=O)[C@@H](N)CC(=O)O [aspartame] (H-Asp-Phe-OMe)	induced significant inward currents	2.41	inhibitor	–
CN(CC(=O)O)C(=O)CN [glycylsarcosine] (H-Gly-[Sar]-OH)	–	–	–	300–400 nA
